# PLC-gamma1 inh: PLC-gamma1 enzyme inhibitors, primary screen, biochemical, fluorescence, purified enzyme; fluorogenic substrate; 1-phosphatidylinositol 4,5-bisphosphate phosphodiesterase gamma-1 (Homo sapiens), P19174; inhibition, % at 12.2 µM; AID 720700, 2013; hit rate 0.84% among 370,000
# NRP1-CendR mod: modulators of CendR peptide binding to NRP-1, primary screen, biochemical, fluorescence polarization, uHTS. Neuropilin-1 (Homo sapiens), O14786. hit rate 0.85% among 360,000. FAM-RPARPAR peptide binding to NRP-1. inhibition, % at 25 µM. AID 602438, 2012;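 active = inhibition or corrected inhibition above about 18%, plus a signal ratio from 0.5 to 1.5, limit read from the data, passing the limit was not always enough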
# proKLK7 act: proKLK7 zymogen activators, primary screen, biochemical, fluorescence intensity; purified proKLK7, EDANS-DABCYL substrate fluorescence; 100% is mature enzyme control, 0% vehicle; activation, % at 7 µM; AID 652039, 2013; hit rate 0.9% among 370,000;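 active = activation above the mean of all tested compounds plus 3 SD, computed per campaign excluding outliers beyond control limits, cut at about 13% in these data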
# PLC-beta3 inh: human PLC-beta3 inhibitors, primary screen, biochemical, fluorescence; 1-phosphatidylinositol 4,5-bisphosphate phosphodiesterase beta-3 (Homo sapiens), Q01970; hit rate 0.18% among 370,000; inhibition, % at 12.2 µM; Purified PLC-beta3, fluorogenic substrate; in the data active = inhibition above about 11%;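 note: 0% = median of compound wells on plate and 100% = full blocker control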
# Tn6 DDE FP: inhibitors of Tn6 peptide binding to fibrin DD(E), primary screen, biochemical, fluorescence polarization, human fibrin, Tn6 probe; Fibrinogen beta chain (Homo sapiens), P02675; Fibrin DD(E) TRITC-Tn6 fluorescence polarization displacement; inhibition, % at 8.3 µM; hit rate 0.21% among 370,000; AID 720509, 2013;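 active = inhibition above a per-campaign cutoff: mean of compounds within control limits plus 3 SD, cut at about 15% in these data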;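 note: 0% = median of all compound wells on the plate and 100% = blocking peptide control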
# Tn7 DDE FP: inhibitors of Tn7 peptide binding to fibrin DD(E), primary screen, biochemical, fluorescence polarization, human fibrin, Tn7 probe. FP displacement of FITC-Tn7 peptide from fibrin DD(E); 0% = median of compound wells per plate. hit rate 0.13% among 370,000. Fibrinogen beta chain (Homo sapiens), P02675. inhibition, % at 8.3 µM;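 active = inhibition above the mean of compounds falling within the control limits plus 3 SD of them, cut at about 14% in these data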;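 note: 0% = plate median of compound wells and 100% = 10 µM Aha-Tn7 peptide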
#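 Also added: labelled Tn7 tracer, 0.1 µM; Assay system: human fibrin DD(E) protein; Amount: 2 µM fibrin DD(E); Schedule: 10 min compound pre-incubation, 3 h probe incubation at room temperature; Repeats: one replicate per compound; Read-out basis: percent inhibition; Measured by: fluorescence polarization of the labelled Tn7 tracer.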
# PLCg1 ctr: PLC-gamma1 enzyme inhibitors, counter-screen for PLC-beta3 inhibitor project, biochemical, fluorescence; inhibition, % at 12.3 µM; hit rate 3.1% among 3,300; shares compounds with PLC-gamma1 inh; AID 743258, 2014; purified PLC-gamma1, fluorogenic substrate
# PLCbeta3 conf: PLC-beta3 inhibitor confirmation, biochemical, fluorescence, purified enzyme; shares compounds with PLC-gamma1 inh; fluorogenic substrate fluorescence; inhibition, % at 12.3 µM; hit rate 1% among 3,300; AID 743261, 2014; in the data active = inhibition above about 11%
# * = called active by the depositor; · = not tested or not shown. Hits are enriched below; roughly 3% of the tested compounds scored in any of these assays. Cut-off read from the data, not from the text of the source, unless noted: active = inhibition above about 9.5%; inactive = the rest.
SMILES,PLC-gamma1 inh,NRP1-CendR mod,proKLK7 act,PLC-beta3 inh,Tn6 DDE FP,Tn7 DDE FP,PLCg1 ctr,PLCbeta3 conf
CCCN(C(=O)CSc1nc2c(cnn2-c2ccccc2)c(=O)[nH]1)C1CCS(=O)(=O)C1 (configuration not stated),-2,-21,0,0,2,0,·,·
CC(=O)c1cc(-c2cc(C(=O)O)cc([N+](=O)[O-])c2)c(=O)n2c1CCC2,5,·,0,5,4,-1,·,·
C[C@H](O)[C@@H]1C(=O)N2CCc3c([nH]c4c(-c5ccc6c(c5)OCO6)cccc34)[C@@H]2C[C@@H]1N(C)C(=O)OCc1ccccc1,-5,·,1,-1,-5,-4,·,·
Cc1nnc(NC(=O)c2ccncc2)s1,2,0,0,-1,-3,2,·,·
CCCn1c(=O)c(F)cn(Cc2ccc(OC)c([N+](=O)[O-])c2)c1=O,4,4,0,12*,4,2,-5,0
O=C(Nc1cccc(Cl)c1)c1csc(COCCO)n1,10.0*,4,0,3,1,-2,-6,-104
COC(=O)[C@]12C[C@H](CC(=O)N3CCCCC3)C(=O)N(Cc3ccccc3)C1=C[C@H](C(C)C)O[C@@H]2C1CC1,8,·,-1,13*,-1,-11,-5,-3
O=C(CCN1CCN(c2ccccc2)CC1)NNC(=O)c1cccc2ccccc12,4,-8,0,2,-4,-7,·,·
CCOc1ccc(N2CC(C(=O)Nc3nnc(Cc4ccc(OC)cc4)s3)CC2=O)cc1 (configuration not stated),16*,-18,0,-2,-2,9,-6,-4
O=C(c1ccc([N+](=O)[O-])o1)N1CCN(c2nc3c(F)cc(F)cc3s2)CC1,15*,-1,1,1,1,10,-2,1
O=Cc1cc(N=Nc2cccc(C(=O)O)c2)ccc1O,14*,-40,-1,1,5,-5,29*,1
COc1c(OC(C)=O)ccc(/C=C/c2ccc3ccccc3n2)c1[N+](=O)[O-],14*,-2,0,6,-12,-3,1,-21
C[C@@H]1CN([C@@H](C)CO)C(=O)CCCn2cc(nn2)CO[C@H]1CN(C)C(=O)C1CCCCC1,1,·,0,1,2,0,·,·
COc1cccc(S(=O)(=O)N(C)C[C@@H]2OCc3cnnn3CCCC(=O)N([C@H](C)CO)C[C@@H]2C)c1,0,-3,0,4,6,6,·,·
CN(C(=O)COc1ccc([N+](=O)[O-])cc1)C1CCS(=O)(=O)C1 (configuration not stated),3,5,0,2,-5,0,·,·
CC1=C(C(=O)OCc2ccc([N+](=O)[O-])cc2)N2C(=O)C(NC(=O)Cc3ccccc3)C2SC1 (configuration not stated),24*,1,0,2,0,5,24*,1
N=C(N)SCc1cn(-c2ccccc2)nc1-c1ccc(Br)cc1,9.5*,-15,0,5,-6,-6,7,1
CO/N=C/c1ccc(Sc2ccc(C)cc2)c([N+](=O)[O-])c1,5,-7,0,3,1,-2,·,·
O=C(CCCC1=NS(=O)(=O)c2ccccc2N1)N1CCN(c2ccccc2Cl)CC1,1,·,0,2,-7,-8,·,·
COc1ccccc1NC(=O)C(=N\O)/C(C)=N/O,11*,4,0,4,-2,-13,-6,0
